MrgX1 antagonist = antagonists of human MrgX1 receptor, primary screen, HEK293 cells, Fluo-4 calcium flux | BAM8-22 antagonism; active compounds read low | AID 588676, 2011 | B-score at 10 µM | 1.3% of 310,000 active;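 active = calcium-response B-score plate-corrected more than 3 library SD below zero, starting fluorescence within 5 deviations, no agonist response on first addition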;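 also: peak minus trough fluorescence over baseline after final BAM8-22 challenge near maximal dose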
Target sequence (Q96LB2 whole entry, looked up): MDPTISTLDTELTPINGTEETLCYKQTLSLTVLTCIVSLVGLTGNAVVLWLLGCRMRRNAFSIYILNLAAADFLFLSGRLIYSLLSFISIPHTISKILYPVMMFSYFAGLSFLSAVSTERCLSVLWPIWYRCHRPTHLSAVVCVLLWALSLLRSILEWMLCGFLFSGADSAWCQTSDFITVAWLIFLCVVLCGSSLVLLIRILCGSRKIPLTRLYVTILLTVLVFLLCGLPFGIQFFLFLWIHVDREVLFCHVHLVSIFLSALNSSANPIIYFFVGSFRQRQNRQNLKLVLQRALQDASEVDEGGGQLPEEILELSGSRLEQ
MrgX1 allo act = positive allosteric modulators of MrgX1, primary screen, HEK293 cells, Fluo-4 calcium flux. Mas-related G-protein coupled receptor member X1 (Homo sapiens), Q96LB2. FDSS; active compounds read high. B-score at 10 µM. 0.63% of 310,000 active;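 active = plate-corrected calcium response at least 3 library SD above typical, normal starting fluorescence, not activating the receptor alone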;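 also: compound read alongside a low EC10 to EC30 dose of BAM8-22 agonist; peak minus trough fluorescence over baseline measured at the second addition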
RGS4 block = RGS4 inhibitors, primary screen, cell-based, HEK293 M3R inducible RGS4, calcium flux. Regulator of G-protein signaling 4 (Homo sapiens), P49798. Fluo-4 calcium flux; active compounds read high; triggered by carbachol at its EC20. B-score at 10 µM. 0.45% of 310,000 active;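 active = B-score, a plate-corrected calcium signal, over three deviations above library mean, with baseline fluorescence within five deviations of library mean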;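 also: RGS4 expression induced by doxycycline in cells with stable M3 receptor; B-score is computed from the integrated fluorescence ratio over baseline after carbachol; higher B-score means a larger calcium signal and so more RGS4 inhibition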
Target sequence (P49798 whole entry, looked up): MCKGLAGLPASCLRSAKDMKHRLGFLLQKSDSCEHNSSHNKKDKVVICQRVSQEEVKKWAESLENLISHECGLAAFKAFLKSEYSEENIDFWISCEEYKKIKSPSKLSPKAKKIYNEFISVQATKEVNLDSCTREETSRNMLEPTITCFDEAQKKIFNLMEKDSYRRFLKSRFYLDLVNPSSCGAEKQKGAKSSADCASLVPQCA
MrgX1 agonist = agonists of human MrgX1 receptor, primary screen, HEK293 cells, Fluo-4 calcium flux | B-score at 10 µM | Mas-related G-protein coupled receptor member X1 (Homo sapiens), Q96LB2 | 0.44% of 310,000 active | Fluo-4 calcium fluorescence, agonist mode; active compounds read high;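 active = calcium response B-score plate-corrected fluorescence ratio at least 3 library SD, with starting fluorescence B-score inside 5 SD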
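Assay system: MrgX1-expressing HEK293 cells / Amount: fifteen thousand cells per well / Doses: test compound in the initial addition of three / Timing: cells plated overnight, dye loaded 0.5 h 37 °C, 0.5 h room temperature / Technique: kinetic calcium dye fluorescence, Fluo-4 NW / Control set: positive and negative controls per plate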
RGS4 pot = RGS4 potentiators or activators, primary screen, cell-based, HEK293 M3R inducible RGS4, calcium flux; AID 463111, 2010; B-score at 10 µM; 0.92% of 310,000 active; carbachol calcium flux Fluo4; active compounds read low;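 active = B-score of the integrated calcium signal more than 4 SD below the library mean, with starting fluorescence not abnormally high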;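 also: negative B-score means reduced calcium response which marks RGS4 activation or potentiation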
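Material: Inducible-RGS4 HEK293 cells carrying M3 receptor; also added: carbachol at ECmax as muscarinic agonist stimulus; incubation: compound preincubation 20 min at room temperature before agonist; signal: Fluo4-AM (2 µM) calcium-flux fluorescence, kinetic read; measure: integrated calcium ratio converted to B score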
RGS4 activ val = reduced carbachol calcium response, RGS4-induced M3R cells, confirmation, RGS4 activator project, cell-based, HEK293 M3R/RGS4 inducible, calcium flux, duplicate | carbachol calcium flux Fluo4 | inhibition, % at 10 µM | shares compounds with RGS4 pot | AID 602282, 2012 | 89% of 1,100 active;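 active = inhibition above 3 SD of the buffer control wells, cut at about 41% in these data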;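 also: signal is the integrated peak-minus-minimum Fluo4 fluorescence over baseline ratio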
RGS4 act ctr = counter-screen for RGS4 activators: effect in non-induced cells | shares compounds with RGS4 pot | HEK293 M3R non-induced RGS4, Fluo4 calcium flux; after carbachol challenge at its EC90 | inhibition, % at 10 µM | 82% of 1,100 active;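 active = inhibition exceeding 3 SD of buffer-only control wells, cut at about 26% in these data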;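 also: percent drop in integrated peak-minus-baseline over baseline Fluo4 ratio after carbachol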
* hit, by the source's call. Compounds with a hit are over-represented: about 3.5% of the library has one in this group of screens.

CCOc1ccccc1N1CCN(c2ncnc3scc(-c4ccc(OC)cc4)c23)CC1 was read as MrgX1 antagonist inactive, MrgX1 allo act inactive, RGS4 block inactive, MrgX1 agonist inactive, RGS4 pot -10.7*, RGS4 activ val 90.5* and RGS4 act ctr 43.3*.
Screening CCOC(=O)c1cc2c(ccn2C)n1Cc1ccccc1C returned MrgX1 antagonist inactive, MrgX1 allo act inactive, RGS4 block inactive, MrgX1 agonist inactive, RGS4 pot -8.8*, RGS4 activ val 84.5* and RGS4 act ctr 39.8*.
`Cc1ccc(C2C=C(c3ccccc3OC(F)F)Nc3ncnn32)cc1` (stereo not given) gave MrgX1 antagonist inactive, MrgX1 allo act inactive, RGS4 block inactive, MrgX1 agonist inactive and RGS4 pot inactive.
`Cc1nc2nc(SCC(=O)NCCCN3CCCCCC3)nn2c(C)c1Cc1ccccc1Cl` gave MrgX1 antagonist inactive, MrgX1 allo act inactive, RGS4 block inactive, MrgX1 agonist inactive, RGS4 pot -7.92*, RGS4 activ val 82.5* and RGS4 act ctr 44.8*.
CCOCCCNc1ncnc2c1[nH]c1ccccc12 was read as MrgX1 antagonist inactive, MrgX1 allo act inactive, RGS4 block inactive, MrgX1 agonist inactive and RGS4 pot inactive.
`CN(C)CCCOC(=O)C1c2ccccc2Oc2ccccc21` gave MrgX1 antagonist inactive, MrgX1 allo act inactive, RGS4 block inactive, MrgX1 agonist inactive, RGS4 pot -8.46*, RGS4 activ val 92.0* and RGS4 act ctr 90.8*.
CCC(NC(=O)/C(=C\c1ccc2c(c1)OCO2)NC(C)=O)C(=O)O (stereo not given) was read as MrgX1 antagonist inactive, MrgX1 allo act inactive, RGS4 block inactive, MrgX1 agonist inactive and RGS4 pot inactive.
`CCN(c1ccc(NC(=O)COC(=O)c2ccc(S(=O)(=O)N3CCCC3)cc2)cc1)C(C)C` gave MrgX1 antagonist inactive, MrgX1 allo act inactive, RGS4 block inactive, MrgX1 agonist inactive and RGS4 pot inactive.
Screening O=C1NC(c2cccs2)C(C(=O)c2ccccc2)C(O)(C(F)(F)F)N1 (stereo not given) returned MrgX1 antagonist inactive, MrgX1 allo act inactive, RGS4 block inactive, MrgX1 agonist inactive and RGS4 pot inactive.
For CC1(NC(=O)CCc2nc3ccccc3c(=O)[nH]2)CCS(=O)(=O)C1 (stereo not given) the results were MrgX1 antagonist inactive, MrgX1 allo act inactive, RGS4 block inactive, MrgX1 agonist inactive and RGS4 pot inactive.
Screening O=C(c1ccccc1Br)N1N=C(c2ccccc2)CC1c1ccccc1F (stereo not given) returned MrgX1 antagonist inactive, MrgX1 allo act inactive, RGS4 block inactive, MrgX1 agonist inactive and RGS4 pot -7.95*.
For N=c1oc2ccccc2cc1-c1nc(-c2ccc(Cl)cc2)cs1 the results were MrgX1 antagonist inactive, MrgX1 allo act inactive, RGS4 block inactive, MrgX1 agonist inactive and RGS4 pot inactive.
Screening Cc1ccc(NC(=O)c2cnc(N3CCN(c4ccccn4)CC3)c3ccccc23)c(Br)c1 returned MrgX1 antagonist inactive, MrgX1 allo act inactive, RGS4 block inactive, MrgX1 agonist inactive, RGS4 pot -11.1*, RGS4 activ val 91.0* and RGS4 act ctr 75.8*.
`COc1ccc(NC(=O)C2CCC(=O)N2S(=O)(=O)c2ccc(C)cc2)cc1Cl` (stereo not given) gave MrgX1 antagonist inactive, MrgX1 allo act inactive, RGS4 block inactive, MrgX1 agonist inactive and RGS4 pot inactive.
For Cc1ccc(C2=NN(CCC(=O)NC3CCCC3)C(=O)CC2)cc1 the results were MrgX1 antagonist inactive, MrgX1 allo act inactive, RGS4 block inactive, MrgX1 agonist inactive and RGS4 pot inactive.
For COc1cc(CNCc2cccs2)ccc1OCC(=O)NC(C)(C)C the results were MrgX1 antagonist inactive, MrgX1 allo act inactive, RGS4 block inactive, MrgX1 agonist inactive, RGS4 pot -8.03*, RGS4 activ val 46.0* and RGS4 act ctr 83.8*.
Screening CC(C)Cn1c(=O)[nH]c(=O)c2c(C(F)(F)F)cc(-c3ccccc3)nc21 returned MrgX1 antagonist inactive, MrgX1 allo act inactive, RGS4 block inactive, MrgX1 agonist inactive and RGS4 pot inactive.
CCCC(=O)NC(=S)Nc1cccc(Cl)c1N1CCCCC1 was read as MrgX1 antagonist inactive, MrgX1 allo act inactive, RGS4 block inactive, MrgX1 agonist inactive, RGS4 pot -8.91*, RGS4 activ val 94.5* and RGS4 act ctr 64.3*.
For Cc1ccc(C(=O)N2CCN(c3ccc(NC(=O)COc4ccccc4C)cc3)CC2)cc1 the results were MrgX1 antagonist inactive, MrgX1 allo act inactive, RGS4 block inactive, MrgX1 agonist inactive, RGS4 pot -8.39*, RGS4 activ val 61.0* and RGS4 act ctr 39.3*.
For CCn1c(SCC#N)nc2c(c1=O)C1(CCCC1)Cc1ccccc1-2 the results were MrgX1 antagonist inactive, MrgX1 allo act inactive, RGS4 block inactive, MrgX1 agonist inactive, RGS4 pot -10.4*, RGS4 activ val 69.0* and RGS4 act ctr 83.8*.
Screening CCCCCCOc1ccc(NC(=O)CC2C(=O)N(CC)C(=S)N2Cc2ccco2)cc1 (stereo not given) returned MrgX1 antagonist inactive, MrgX1 allo act inactive, RGS4 block inactive, MrgX1 agonist inactive and RGS4 pot inactive.
Screening COc1cc(C2C3=C(CCCC3=O)Nc3ccc4ncccc4c32)ccc1O (stereo not given) returned MrgX1 antagonist inactive, MrgX1 allo act inactive, RGS4 block inactive, MrgX1 agonist inactive and RGS4 pot inactive.
Screening Cc1nc(N2CCN(c3ccccc3O)CC2)c2c(-c3ccccc3)csc2n1 returned MrgX1 antagonist inactive, MrgX1 allo act inactive, RGS4 block inactive, MrgX1 agonist inactive, RGS4 pot -11.3*, RGS4 activ val 89.5* and RGS4 act ctr 33.8*.
For CCCCN(CC)CCNC(=O)c1cc2c(-c3ccc(Cl)cc3)nn(C)c2s1 the results were MrgX1 antagonist inactive, MrgX1 allo act inactive, RGS4 block inactive, MrgX1 agonist inactive, RGS4 pot -8.86*, RGS4 activ val 72.5* and RGS4 act ctr 56.8*.

Screening data from PubChem.
